Tested on: larval zebrafish
Experiment: Battery of 10 behavioral assays in larval zebrafish
Type: in vivo, zebrafish (Danio rerio)
Details: for Haloperidol-like phenotype (zebrafish motor activity heat maps): Fig. 3b, three wells per drug
Procedure, shortened: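 7 d.p.f. Ekkwill larvae, 8–10 per well in E3, held 1 h at 25 °C, then given compound (<1% DMSO; DMSO-treated control wells) for 1 h at room temperature. Ten-assay battery of red/blue/violet light and 60/70 dB sound, IR-lit video; MI by frame differencing over 10,500 time points. Seven 2-fold concentrations, 12 wells each, triplicate days; magnitude = 5th-percentile-subtracted MI averaged over time.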

Row | Structure (SMILES) | Haloperidol-like phenotype (zebrafish motor activity heat maps) | also measured
1 | O=C(CCCN1CC=C(n2c(=O)[nH]c3ccccc32)CC1)c1ccc(F)cc1 [DROPERIDOL] | cause haloperidol-like phenotypes | –
2 | c1ccc2c(c1)Nc1ccccc1S2 [phenothiazine] | cause haloperidol-like phenotypes | –
3 | O=C(CCCN1CCC(O)(c2ccc(Cl)cc2)CC1)c1ccc(F)cc1 [Haloperidol] | – | MI magnitude (5 μM, 48 wells vs DMSO): increased MI magnitude at many points in the time series; Shape and average magnitude of the behavioral profile (lower concentrations (2.5–10 μM)): changed the shape of the behavioral profile without reducing its average magnitude; Motor activity (very high concentrations (20–80 μM)): reduced motor activity
4 | O=C(CCCN1CCC(O)(c2ccc(Br)cc2)CC1)c1ccc(F)cc1 [BROMPERIDOL] | cause haloperidol-like phenotypes | –
5 | CSc1ccc2c(c1)N(CCC1CCCCN1C)c1ccccc1S2 (stereo not drawn) [thioridazine] | cause haloperidol-like phenotypes | –
6 | CN1CCN(CCCN2c3ccccc3Sc3ccc(Cl)cc32)CC1 [prochlorperazine] | cause haloperidol-like phenotypes | –
7 | CN1c2ccccc2C(NCCCCCCC(=O)O)c2ccc(Cl)cc2S1(=O)=O (stereo not drawn) [Tianeptine] | – | Effect on behavioral profile (phenotypic distance from control animals) (reference set, seven concentrations): failed to show an effect
